Scp1 inh: Scp-1 phosphatase inhibitors, primary screen, biochemical, colorimetric, uHTS. inhibition, % at 20 µM. Recombinant Scp1, phosphopeptide, malachite green phosphate absorbance. Carboxy-terminal domain RNA polymerase II polypeptide A small phosphatase 1 (Homo …. actives 0.88% (n = 340,000). AID 493091, 2011;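 active means inhibition above about 50% at 20 µM, limit read from the data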
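Times: enzyme reaction 45 min at room temperature, colour 5 min, stabilisation 30 min. Material: SCP-1 catalytic fragment, aa 76-261. Medium: Acidic Tris acetate buffer with magnesium and detergent. Signal: colorimetric free-phosphate detection, absorbance 630 nm. Read-out basis: % inhibition of SCP-1 phosphate liberation. Reagent: Phosphorylated 17-residue peptide substrate.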
DNMT1 block: human DNMT1 methyltransferase inhibitors, primary screen, biochemical, molecular beacon, fluorescence, HinP1I cleavage, uHTS; actives 0.83% (n = 360,000); inhibition (reported as % activation of signal), % at 10 µM; in the data active means inhibition above about 50%
STEP inh: STEP phosphatase inhibitors, primary screen, biochemical, fluorescence intensity, uHTS; Tyrosine-protein phosphatase non-receptor type 5 (Homo sapiens), P54829; recombinant STEP, OMFP fluorogenic substrate; inhibition, % at 20 µM; actives 0.25% (n = 360,000);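 active means inhibition at 20 µM, scaled per plate between control wells, above about 37%, limit read from the data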
Target sequence (P54829 whole entry, looked up): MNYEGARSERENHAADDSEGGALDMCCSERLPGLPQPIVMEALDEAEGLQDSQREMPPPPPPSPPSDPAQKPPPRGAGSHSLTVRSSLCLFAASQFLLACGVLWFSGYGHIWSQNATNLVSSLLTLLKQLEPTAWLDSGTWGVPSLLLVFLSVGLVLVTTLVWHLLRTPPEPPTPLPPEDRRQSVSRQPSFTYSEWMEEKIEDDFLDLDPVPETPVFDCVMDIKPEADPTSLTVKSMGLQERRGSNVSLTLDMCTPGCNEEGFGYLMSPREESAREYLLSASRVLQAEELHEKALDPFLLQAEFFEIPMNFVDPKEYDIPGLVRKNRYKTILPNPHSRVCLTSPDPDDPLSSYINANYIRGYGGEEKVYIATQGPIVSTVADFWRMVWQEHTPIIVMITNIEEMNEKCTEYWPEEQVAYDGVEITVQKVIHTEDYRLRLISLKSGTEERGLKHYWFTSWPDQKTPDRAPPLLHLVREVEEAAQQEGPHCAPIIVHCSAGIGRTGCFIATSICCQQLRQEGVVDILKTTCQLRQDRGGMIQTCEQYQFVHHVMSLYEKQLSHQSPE
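Material: STEP (striatal-enriched tyrosine phosphatase) enzyme, cell-free | Medium: 50 mM Bis-Tris pH 6.0 with 2.5 mM DTT and 0.005% Tween 20 | Read-out: Percent inhibition scaled to no-enzyme and uninhibited-enzyme controls, plate-pattern corrected | Signal: Fluorescence read at 480 nm ex / 540 nm em | Times: 20 min reaction, room temperature, in the dark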
LMPTP inh: LMPTP phosphatase inhibitors, primary screen, biochemical, fluorescence intensity, uHTS; recombinant LMPTP-A, OMFP fluorogenic substrate; inhibition, % at 20 µM; actives 0.22% (n = 360,000);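 active means compounds that cut the enzyme signal by at least half of the control window in the single-dose screen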
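Buffer or medium: Bis-Tris pH 6.0, DTT, detergent; Assay system: LMPTP-A enzyme; Quantity: 0.625 nM enzyme; Detection: endpoint fluorescence intensity; Times: 50 min dark incubation at room temperature; Controls: substrate-only low control, DMSO enzyme-plus-substrate high control; Doses: single 20 µM dose; Read-out: percent inhibition versus substrate-only and uninhibited controls; Reagent: 400 µM OMFP.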
NadD inh: inhibitors of S. aureus NadD, primary screen, biochemical, colorimetric, uHTS; purified NadD enzyme, colorimetric absorbance read-out; Nicotinate-nucleotide adenylyltransferase NadD (Staphylococcus aureus N315); actives 0.78% (n = 360,000); inhibition, % at 20 µM; in the data active means inhibition above about 26%
SUMO1 PPI mod: modulators of SUMO1 protein-protein interactions, primary screen, biochemical, uHTS | Small ubiquitin-related modifier 1 (Homo sapiens), P63165 | SUMO1 binding to a labelled peptide, TR-FRET, 1 h | inhibition, % at 20 µM | actives 0.33% (n = 360,000) | AID 602429, 2012; in the data active means inhibition above about 37%
NadD conf: inhibitors of S. aureus NadD, confirmation, biochemical, colorimetric, single concentration | shares compounds with NadD inh | purified S. aureus NadD, colorimetric enzyme assay | inhibition, % at 20 µM | actives 13% (n = 2,000) | AID 624309, 2012; in the data active means inhibition mostly above about 42%, no sharp cut-off; inactive means mostly below about 42%
Large screens that a line does not name were inactive (follow-up assays come after a bar, where shown). The list is not random: actives were taken first. Their share in the collection is about 2.3%.

O=C(Nc1cc([N+](=O)[O-])c2[nH]c(=O)c3ccccc3c2c1)C(F)(F)F	none
COc1cccc(N(C(=O)c2ccco2)c2nc(-c3sc(NC(=O)c4ccco4)nc3C)cs2)c1	NadD inh 35.9 | NadD conf inactive
Nc1c(S(=O)(=O)c2ccccc2)c2nc3ccccc3nc2n1/N=C/c1cccc(O)c1	NadD inh 46.9 | NadD conf inactive
C[C@@H](c1ccccc1)N1C[C@H](COCc2ccccc2)Oc2cc(N3CC[C@H](O)C3)ccc2S1(=O)=O	none (no result: Scp1 inh, DNMT1 block, STEP inh)
Cc1nc(NC(=O)c2ccco2)sc1-c1csc(Nc2ccc(Cl)cc2)n1	NadD inh 35.9 | NadD conf inactive
COc1ccc(-c2[nH]n(-c3ccc([N+](=O)[O-])cc3)c(=O)c2C=NCc2ccncc2)cc1	NadD inh 29.3 | NadD conf inactive
Cc1cccc(-n2nc3c(c2NC(=O)c2ccco2)CSC3)c1C	DNMT1 block 87, NadD inh 44 | NadD conf 73
Cc1ccc2c(C)c(C(=O)N(C)C(C)c3ccon3)oc2c1C (configuration not stated)	none
CCOC(=O)C1=C(C)N=c2sc(=Cc3cc(Cl)c(OCC(=O)O)c(Cl)c3)c(=O)n2C1c1cccc(OC)c1 (configuration not stated)	NadD inh 34 (no result: Scp1 inh) | NadD conf 52
CCOc1ccc(C(=O)N/N=C/c2ccc(-c3ccc(S(=O)(=O)Nc4ncccn4)cc3)o2)cc1	NadD inh 33 | NadD conf 53
O=C(N/N=C/c1c[nH]c2ccccc12)c1cc(-c2ccc(-c3ccccc3)cc2)n[nH]1	NadD inh 50 | NadD conf 47
Cc1nc2sc3c(c2c(=O)[nH]1)CCC3	none
Cc1nn2c(CN(C(=O)CN3CCOCC3)c3ccccc3)nnc2c2ccccc12	none
CSc1nsc(/C=C/Nc2cccc(Cl)c2)c1C#N	NadD inh 32 | NadD conf inactive
COc1ccc2nc(NC(=O)C3CCN(S(=O)(=O)c4cccc5nsnc45)CC3)sc2c1	NadD inh 41 | NadD conf inactive
Cc1ccc(C(=O)c2c[nH]c(C(=O)NCCCN3CCOCC3)c2)cc1	none
CCC1C(c2ccccc2)=CCC(C(=O)O)C1C (configuration not stated)	none
C/C=C/C1=CC(=O)C[C@H](c2ccc3c(c2)OCO3)C1	none
C/C(=N\Nc1ccc(S(=O)(=O)Nc2ccccc2)cc1[N+](=O)[O-])c1ccc(N2CCOCC2)cc1	NadD inh 42 | NadD conf inactive
COc1ccc(-c2cccc(C3CC=CC4C3C(=O)N(Cc3ccccc3)C4c3ccc4ccccc4c3)c2)cc1 (configuration not stated)	NadD inh 31.2 | NadD conf inactive
CCc1ccc(NC(=O)CSc2nncn2-c2cccnc2)cc1	none
NC(Cc1ccc(F)cc1)c1csc(Nc2cc(Oc3ccccc3)ncn2)n1 (configuration not stated)	none (no result: Scp1 inh)
O=C(NN=C1CCCCCCCCCCC1)c1ccncc1	none
CCc1cc2c(=O)c(-c3cnn(-c4ccccc4)c3)c(C)oc2cc1OCC(=O)Nc1ccc(F)c(F)c1	NadD inh 33 | NadD conf inactive
CCc1ccc(NC(=O)C(C)OC(=O)c2ccc(NS(=O)(=O)c3ccc(C)c([N+](=O)[O-])c3)cc2)cc1 (configuration not stated)	NadD inh 45 | NadD conf 46
CCC1CCCCN1c1ccc([N+](=O)[O-])cc1/C=N/NC(=O)Cn1c2ccccc2c(=O)c2ccccc21 (configuration not stated)	NadD inh 51 | NadD conf inactive
COc1ccc(/C=N/NC(=O)c2nc(-c3ccccc3)cc(-c3ccccc3)n2)cc1O	NadD inh 38 | NadD conf inactive
Cc1[nH]c2c(ccc3ccccc32)c1C1C(CCN)C1(C)C (configuration not stated)	NadD inh 33 | NadD conf inactive
CC(C)(C)c1ccc(C(=O)NCC(=O)OCC(=O)c2ccc3c(c2)-c2ccccc2C3)cc1	none
Cc1ccccc1Nc1nc(N)nc(COC(=O)CCNS(=O)(=O)c2ccccc2)n1	none
N#Cc1nc(-c2ccccc2)oc1NCCCn1ccnc1	none
CN1C2Cc3c(n(C)c4ccccc34)C1CC=C2CO (configuration not stated)	none
N#CCOC(=O)/C=C/c1ccc2c(c1)OCO2	none
CCCCCCCCCC(=O)NNC(=O)c1c(O)c2ccccc2n(CCC)c1=O	NadD inh 38 | NadD conf inactive
COc1cccc(C(=O)Nc2ccccc2OC(F)(F)F)c1	none
O=c1/c(=C\c2ccc(O)cc2)sc2n1C(c1ccccc1)C(c1ccccc1)=NN=2 (configuration not stated)	NadD inh 39 | NadD conf 57
CN(c1ccccc1)S(=O)(=O)c1cccc(NC(=O)CN2CCCc3ccccc32)c1	none
CC(=O)Oc1ccc(C(=O)[C@H]2[C@H]3C(=O)N(c4cccc5ccccc45)C(=O)[C@H]3[C@@H]3C=CC=NN32)cc1	NadD inh 45.4 | NadD conf inactive

Source: PubChem BioAssay (Sanford-Burnham Center for Chemical Genomics)
